Results taken from ChEMBL document CHEMBL4765360, “Design, synthesis and biological evaluation of novel potent STAT3 inhibitors based on BBI608 for cancer therapy” (Eur J Med Chem, 2020).
The source made the active and inactive calls. The calls are words filed in the database; no cut-off is given here.

Key:
[1] = molecular target: T1, Signal transducer and activator of transcription 1-alpha/beta (Homo sapiens) (UniProt P42224); assay: Inhibition of STAT1 in human MDA-MB-231 cells assessed as reduction in STAT1 Y701 phosphorylation at 0.75 to 3 uM incubated for 24 hrs by Western blot analysis; type: cell-based; details: dose 0.75-3 µM
T1 sequence (whole entry): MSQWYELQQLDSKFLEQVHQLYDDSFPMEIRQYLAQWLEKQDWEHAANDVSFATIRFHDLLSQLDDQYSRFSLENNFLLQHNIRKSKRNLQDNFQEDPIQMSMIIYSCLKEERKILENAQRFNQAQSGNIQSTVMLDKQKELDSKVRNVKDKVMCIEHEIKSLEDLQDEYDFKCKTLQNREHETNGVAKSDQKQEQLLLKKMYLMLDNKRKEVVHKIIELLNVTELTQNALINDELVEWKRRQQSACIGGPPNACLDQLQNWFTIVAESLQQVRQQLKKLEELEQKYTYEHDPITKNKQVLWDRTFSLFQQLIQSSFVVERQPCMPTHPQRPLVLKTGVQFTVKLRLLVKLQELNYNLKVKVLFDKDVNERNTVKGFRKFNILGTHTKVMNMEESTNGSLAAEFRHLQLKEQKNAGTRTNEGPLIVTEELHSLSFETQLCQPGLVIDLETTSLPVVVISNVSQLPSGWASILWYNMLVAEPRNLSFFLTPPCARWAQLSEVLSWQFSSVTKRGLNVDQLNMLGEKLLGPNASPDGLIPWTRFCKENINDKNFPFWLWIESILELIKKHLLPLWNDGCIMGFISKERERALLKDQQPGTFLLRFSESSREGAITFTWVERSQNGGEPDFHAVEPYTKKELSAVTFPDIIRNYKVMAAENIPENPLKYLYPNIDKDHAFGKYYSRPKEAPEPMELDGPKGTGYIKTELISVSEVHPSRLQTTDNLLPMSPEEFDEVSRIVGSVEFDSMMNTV
Outline: (§1)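 MDA-MB-231 cells treated with a range of concentrations for 24 h. RIPA lysates with PMSF, 40 µg protein/lane, on 10% SDS-PAGE, then PVDF. Blocked in 5% milk/TBST for 2 h. Primary antibodies to STAT3, p-STAT3(Y705), STAT1, p-STAT1(Y701), c-Myc and Cyclin D1 overnight at 4 °C; GAPDH as loading control. HRP secondary for 1 h; ECL detection.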

MDA-MB-231 [2] = assay: Induction of apoptosis in human MDA-MB-231 cells assessed as early apoptotic cells at 2 uM incubated for 24 hrs by annexin V-FITC and PI staining based flow cytometry analysis (reference value: 2.69 %); type: functional
MDA-MB-231 [3] = assay: Induction of cell cycle arrest in human MDA-MB-231 cells assessed as G2/M phase accumulation at 1 uM incubated for 24 hrs by PI staining based flow cytometry analysis (reference value: 15.80 %); type: functional
MDA-MB-231 [4] = assay: Induction of cell cycle arrest in human MDA-MB-231 cells assessed as S phase accumulation at 4 uM incubated for 24 hrs by PI staining based flow cytometry analysis (reference value: 26.21 %); type: functional
MDA-MB-231 [5] = assay: Antitumor activity against human MDA-MB-231 cells xenografted in BALB/c mouse assessed reduction in tumor weight at 5 mg/kg, ip administered once daily for 21 days and measured on day 21 relative to control; type: functional; details: MDA-MB-231, ip, 504 h, time 21 day
Outline: (§2)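 Female BALB/c nude mice, 5 weeks old (16–18 g), were given 5×10^6 MDA-MB-231 cells subcutaneously. At ~50 mm³, mice were randomized to three groups (n=6): vehicle, 5 or 10 mg/kg i.p. daily for 21 days. Tumor volume (length×width²/2) was measured every 3 days and body weight recorded. Tumors were excised and weighed at the end. TGI derived versus control; mean ± SEM.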

[6] = molecular target: T2, Signal transducer and activator of transcription 3 (Homo sapiens, UniProt P40763); assay: Inhibition of STAT3 in human MDA-MB-231 cells assessed as reduction in STAT3 Y705 phosphorylation in cytoplasm at 3 uM incubated for 24 hrs by immunofluorescence staining based fluorescence microscopy; type: subcellular
T2 sequence (P40763 whole entry): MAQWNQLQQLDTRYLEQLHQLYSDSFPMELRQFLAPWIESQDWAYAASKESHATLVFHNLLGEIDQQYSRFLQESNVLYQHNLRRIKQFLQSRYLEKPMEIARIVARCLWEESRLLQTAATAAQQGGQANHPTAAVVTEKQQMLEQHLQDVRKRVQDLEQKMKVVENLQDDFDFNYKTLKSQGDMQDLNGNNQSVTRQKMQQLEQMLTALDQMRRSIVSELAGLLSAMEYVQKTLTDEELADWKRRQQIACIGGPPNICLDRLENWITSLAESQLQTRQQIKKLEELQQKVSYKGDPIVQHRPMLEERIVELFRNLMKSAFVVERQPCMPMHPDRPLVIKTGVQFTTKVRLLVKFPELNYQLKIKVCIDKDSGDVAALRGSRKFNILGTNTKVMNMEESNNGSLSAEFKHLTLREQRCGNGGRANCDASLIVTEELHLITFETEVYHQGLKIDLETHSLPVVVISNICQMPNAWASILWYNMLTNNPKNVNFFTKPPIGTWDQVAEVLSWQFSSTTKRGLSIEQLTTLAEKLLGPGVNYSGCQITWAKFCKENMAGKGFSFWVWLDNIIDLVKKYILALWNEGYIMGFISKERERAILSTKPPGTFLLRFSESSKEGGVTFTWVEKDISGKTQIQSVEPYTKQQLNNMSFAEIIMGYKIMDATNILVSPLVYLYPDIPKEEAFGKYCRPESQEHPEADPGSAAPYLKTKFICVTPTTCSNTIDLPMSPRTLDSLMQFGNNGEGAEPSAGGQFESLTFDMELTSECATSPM
Outline: (§3)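 MDA-MB-231 cells at 1×10^4 per dish, adhered overnight, then exposed to 3.0 µM for 24 h. Fixed in 4% paraformaldehyde and permeabilized with 0.5% Triton X-100. Blocked in 5% BSA for 1 h. Anti-p-STAT3 primary overnight at 4 °C, then Alexa Fluor 546 anti-rabbit for 1 h at RT. Hoechst nuclear stain; imaged by fluorescence microscopy.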

MDA-MB-231 [7] = assay: Antitumor activity against human MDA-MB-231 cells xenografted in BALB/c mouse assessed as reduction in tumor growth at 5 mg/kg, ip administered once daily for 21 days and measured on day 21 relative to control; type: functional; details: MDA-MB-231, ip, 504 h, time 21 day, read-out: TGI; outline: as §2
[8] = molecular target: T2, Signal transducer and activator of transcription 3; assay: Inhibition of STAT3 in human MDA-MB-231 cells assessed as reduction in c-myc expression incubated for 24 hrs by Western blot analysis; type: cell-based; details: dose 0.75-3 µM; outline: as §1
Mus musculus = assay: In vivo inhibition of STAT3 in BALB/c mouse xenografted with human MDA-MB-231 cells assessed as reduction in STAT3 Y705 phosphorylation in tumor tissue at 10 mg/kg, ip administered once daily for 21 days and measured on day 21 by immunofluorescent staining based fluorescence microscopy; type: functional, organism-based; details: dose 10.0 mg/kg/day, time 21.0 day
Outline: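 Tumors from the xenograft study (10 mg/kg i.p. daily, 21 days) were sectioned and fixed. Sections were stained with anti-p-STAT3 overnight at 4 °C, then Cy3 anti-rabbit secondary for 40 min at 37 °C. Nuclei stained with DAPI; imaged by fluorescence microscopy. Mean ± SEM, n=4.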

[9] = molecular target: T2, Signal transducer and activator of transcription 3; assay: Inhibition of STAT3 in human MDA-MB-231 cells assessed as reduction in STAT3 Y705 phosphorylation in nucleus at 3 uM incubated for 24 hrs by immunofluorescence staining based fluorescence microscopy; type: subcellular; outline: as §3
MDA-MB-231 [10] = assay: Induction of apoptosis in human MDA-MB-231 cells assessed as late apoptotic cells at 2 uM incubated for 24 hrs by annexin V-FITC and PI staining based flow cytometry analysis (reference value: 3.72 %); type: functional
MDA-MB-231 [11] = assay: Induction of cell cycle arrest in human MDA-MB-231 cells assessed as S phase accumulation at 1 uM incubated for 24 hrs by PI staining based flow cytometry analysis (reference value: 26.21 %); type: functional
MDA-MB-231 [12] = assay: Antitumor activity against human MDA-MB-231 cells xenografted in BALB/c mouse assessed as reduction in tumor growth at 10 mg/kg, ip administered once daily for 21 days and measured on day 21 relative to control; type: functional; details: MDA-MB-231, ip, 504 h, time 21 day, read-out: TGI; outline: as §2
MDA-MB-231 [13] = assay: Induction of apoptosis in human MDA-MB-231 cells assessed as necrotic cells at 2 uM incubated for 24 hrs by annexin V-FITC and PI staining based flow cytometry analysis (reference value: 0.23 %); type: functional
MDA-MB-231 [14] = assay: Induction of apoptosis in human MDA-MB-231 cells assessed as necrotic cells at 4 uM incubated for 24 hrs by annexin V-FITC and PI staining based flow cytometry analysis (reference value: 0.23 %); type: functional
MDA-MB-231 [15] = assay: Induction of cell cycle arrest in human MDA-MB-231 cells assessed as G0/G1 phase accumulation at 2 uM incubated for 24 hrs by PI staining based flow cytometry analysis (reference value: 57.99 %); type: functional

## COc1ccc(NC2=CC(=O)c3cc(C(C)=O)oc3C2=O)cc1
[1]
  inhibition: inactive
MDA-MB-231 [2]
  Activity: 4.69%
MDA-MB-231 [3]
  Activity: 16.27%
MDA-MB-231 [4]
  Activity: 57.09%
MDA-MB-231 [5]
  inhibition in vivo at 5 mg/kg/day: 26%
[6]
  inhibition: Active
MDA-MB-231 [7]
  inhibition in vivo at 5 mg/kg/day: 8.42%
[8]
  inhibition: Dose-dependent effect
Mus musculus
  inhibition: Active
[9]
  inhibition: Active
MDA-MB-231 [10]
  Activity: 12.69%
MDA-MB-231 [11]
  Activity: 34.31%
MDA-MB-231 [12]
  inhibition in vivo at 10 mg/kg/day: 54.6%
MDA-MB-231 [13]
  Activity: 0.38%
MDA-MB-231 [14]
  Activity: 0.77%
MDA-MB-231 [15]
  Activity: 40.49%
